≈ marks a conversion by molar mass, not a printed value.
Legend:
GRIA1/CACNG2 = GRIA1/CACNG2 (Homo sapiens, UniProt P42261+Q9Y698); assay: Modulation of recombinant human GluA1 flop isoform/TARPgamma2 expressed in HEK293F cells assessed as blockade of glutamate-induced calcium flux by calcium 5/6 dye based FLIPR assay; type: cell-based
Method in brief: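 HEK-293 cells transiently expressing human GluA1o cotransfected with γ-2; FLIPR calcium-flux read-out; pIC50 reported; n = 1, run in triplicate.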

[1] = Clearance in Sprague-Dawley rat at 1 mg/kg, iv administered as single dose by LC-MS/MS analysis; type: ADME, organism-based; details: in vivo
Method in brief: (§1)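 Single 1 mg/kg i.v. dose as a solution to Sprague–Dawley rats (n = 3/group); vehicle 20% HP-β-CD in one study series, 1:1 PEG400/H2O in the other; plasma PK parameters derived.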

[2] = Hepatic extraction ratio in human liver microsomes at 1 uM measured after 60 mins in presence of NADPH by LC-MS/MS analysis; type: ADME, microsome; details: read-out: ERH
Method in brief: (§2)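 Human or rat liver microsomal stability at 1 μM; results expressed as extraction ratio, i.e. predicted hepatic clearance divided by species-specific hepatic blood flow.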

[3] = Hepatic extraction ratio in rat liver microsomes at 1 uM measured after 60 mins in presence of NADPH by LC-MS/MS analysis; type: ADME, microsome; details: read-out: ERH; method in brief: as §2
[4] = Apparent permeability across basolateral to apical side in MDCK-MDR1 cells at 5 uM measured after 60 mins by LC-MS/MS analysis; type: ADME, cell-based, Canis lupus familiaris; details: dog
Method in brief: (§3)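 Bidirectional apparent permeability measured in Madin–Darby canine kidney cells transfected with the MDR1 (P-gp) gene; Papp reported in ×10–6 cm/s.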

[5] = Apparent permeability across apical to basolateral side in MDCK-MDR1 cells at 5 uM measured after 60 mins by LC-MS/MS analysis; type: ADME, cell-based, Canis lupus familiaris; details: dog; method in brief: as §3
[6] = Thermodynamic solubility of the compound in simulated gastric fluid at pH 1.6 incubated under stirred condition for 3 days; type: physicochemical; details: read-out: Therm_solubility
Method in brief: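 Thermodynamic solubility (μM) determined in simulated gastric fluid at pH 1.6 and in fasted state simulated intestinal fluid at pH 6.5.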

[7] = Half life in Sprague-Dawley rat at 1 mg/kg, iv administered as single dose by LC-MS/MS analysis; type: ADME, organism-based; details: in vivo; method in brief: as §1
Homo sapiens = species: Homo sapiens; assay: Selectivity ratio of IC50 for recombinant human GluA1 flop isoform/TARPgamma2 expressed in HEK293F cells to IC50 for recombinant human GluA1 flop isoform/TARPgamma8 expressed in HEK293F cells; type: cell-based
Method in brief: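 Calcium-flux (FLIPR) inhibition in HEK-293 cells, giving pIC50 for each receptor. For γ-8, cells expressed a human GluA1o–γ-8 fusion construct, with at least three assays run in triplicate and reported as mean ± SD. For γ-2, cells expressed human GluA1-flop cotransfected with γ-2. The ratio compares the γ-2 IC50 with the γ-8 IC50.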

[8] = Volume of distribution at steady state in Sprague-Dawley rat at 1 mg/kg, iv administered as single dose by LC-MS/MS analysis; type: ADME, organism-based; details: in vivo, read-out: Vdss; method in brief: as §1
Rattus norvegicus [9] = assay: Ex vivo receptor occupancy at GluA/TARPgamma8 in Sprague-Dawley rat assessed as reduction in [3H]JNJ-56022486 receptor labeling in hippocampus at 10 mg/kg, po at Tmax by autoradiography relative to control; type: functional
Method in brief: (§4)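 Rats (Sprague–Dawley, n = 2/dose group) dosed orally with suspensions in 0.5% HPMC at 3 or 10 mg/kg; hippocampal GluA/γ-8 occupancy at Tmax by ex vivo autoradiography with [3H]12 radiotracer; brain (ng/g) and plasma (ng/mL) concentrations taken at Tmax.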

[10] = Thermodynamic solubility of the compound in fasted state simulated intestinal fluid at pH 6.5 incubated under stirred condition for 3 days; details: read-out: Therm_solubility
GRIA1/CACNG8 = GRIA1/CACNG8 (Homo sapiens, UniProt P42261+Q8WXS5); assay: Modulation of recombinant human GluA1 flop isoform/TARPgamma8 expressed in HEK293F cells assessed as blockade of glutamate-induced calcium flux by calcium 5/6 dye based FLIPR assay; type: cell-based
GRIA1/CACNG8, sequence (P42261 whole entry, the tested form may be a part, canonical isoform): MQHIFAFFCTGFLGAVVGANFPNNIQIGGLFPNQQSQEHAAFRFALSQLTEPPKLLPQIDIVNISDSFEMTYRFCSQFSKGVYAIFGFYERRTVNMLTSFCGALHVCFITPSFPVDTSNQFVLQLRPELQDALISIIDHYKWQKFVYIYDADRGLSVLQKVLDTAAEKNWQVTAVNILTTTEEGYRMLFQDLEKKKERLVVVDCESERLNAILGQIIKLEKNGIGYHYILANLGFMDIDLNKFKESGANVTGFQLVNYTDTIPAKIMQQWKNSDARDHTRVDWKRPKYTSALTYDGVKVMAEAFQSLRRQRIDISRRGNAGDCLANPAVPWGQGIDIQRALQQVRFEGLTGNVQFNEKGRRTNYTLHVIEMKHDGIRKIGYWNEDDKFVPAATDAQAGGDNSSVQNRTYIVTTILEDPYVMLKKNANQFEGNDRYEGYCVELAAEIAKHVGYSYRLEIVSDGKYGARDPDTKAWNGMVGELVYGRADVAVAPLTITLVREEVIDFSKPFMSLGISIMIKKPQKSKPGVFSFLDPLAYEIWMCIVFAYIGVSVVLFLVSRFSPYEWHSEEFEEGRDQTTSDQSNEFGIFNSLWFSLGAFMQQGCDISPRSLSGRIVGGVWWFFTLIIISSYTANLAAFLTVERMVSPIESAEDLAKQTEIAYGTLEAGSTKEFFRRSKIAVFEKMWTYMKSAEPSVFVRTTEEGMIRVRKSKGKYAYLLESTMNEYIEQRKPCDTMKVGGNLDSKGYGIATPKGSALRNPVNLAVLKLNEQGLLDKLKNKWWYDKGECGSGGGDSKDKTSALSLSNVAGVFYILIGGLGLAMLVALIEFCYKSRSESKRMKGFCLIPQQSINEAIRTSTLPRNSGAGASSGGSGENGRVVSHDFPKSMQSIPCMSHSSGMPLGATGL
GRIA1/CACNG8, sequence (Q8WXS5 whole entry, the tested form may be a part, canonical isoform): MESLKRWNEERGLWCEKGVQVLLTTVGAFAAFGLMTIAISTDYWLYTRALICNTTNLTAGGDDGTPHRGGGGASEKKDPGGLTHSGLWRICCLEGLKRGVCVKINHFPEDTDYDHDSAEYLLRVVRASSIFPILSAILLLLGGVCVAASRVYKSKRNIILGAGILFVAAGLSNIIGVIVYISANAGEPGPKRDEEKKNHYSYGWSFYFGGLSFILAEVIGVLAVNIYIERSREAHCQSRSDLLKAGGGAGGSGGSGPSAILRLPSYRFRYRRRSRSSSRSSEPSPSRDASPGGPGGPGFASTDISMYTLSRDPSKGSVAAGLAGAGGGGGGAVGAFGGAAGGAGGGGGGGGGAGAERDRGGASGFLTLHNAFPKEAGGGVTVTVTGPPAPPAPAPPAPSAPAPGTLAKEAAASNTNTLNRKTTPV
Method in brief: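 HEK-293 cells expressing a human GluA1o-γ-8 fusion construct; FLIPR calcium-flux read-out; pIC50 reported as mean and standard deviation of at least three assays run in triplicate.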

[11] = Protein binding in human plasma assessed as unbound fraction at 1 uM measured after 6 hrs by equilibrium dialysis method; type: ADME, cell-free
Method in brief: (§5)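 Human or rat plasma protein binding at 1 μM compound, expressed as fraction unbound (fub).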

[12] = Protein binding in rat plasma assessed as unbound fraction at 1 uM measured after 6 hrs by equilibrium dialysis method; type: ADME, cell-free; method in brief: as §5
Rattus norvegicus [13] = assay: Ex vivo receptor occupancy at GluA/TARPgamma8 in po dosed Sprague-Dawley rat assessed as plasma concentration causing 50% reduction in [3H]JNJ-56022486 receptor labeling in hippocampus at Tmax by autoradiography; type: functional, organism-based
Method in brief: (§6)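 Oral dose–response in Sprague–Dawley rats, n = 3/dose (8 doses in one study; vehicle 0.5% HPMC or 20% HP-β-CD); hippocampal occupancy measured at Tmax by ex vivo autoradiography using [3H]-12; EC50 expressed against plasma (ng/mL) or brain (ng/g) exposure, ED50 against dose.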

Rattus norvegicus [14] = assay: Ex vivo receptor occupancy at GluA/TARPgamma8 in po dosed Sprague-Dawley rat assessed as brain concentration causing 50% reduction in [3H]JNJ-56022486 receptor labeling in hippocampus at Tmax by autoradiography; type: functional, organism-based; method in brief: as §6
[15] = Fraction unbound in rat brain at 5 uM after 5 hrs by equilibrium dialysis method; type: ADME, tissue-based
Method in brief: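 Rat brain tissue binding, reported as fraction unbound, at 5 μM compound.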

Rattus norvegicus [16] = assay: Ex vivo receptor occupancy at GluA/TARPgamma8 in po dosed Sprague-Dawley rat assessed as reduction in [3H]JNJ-56022486 receptor labeling in hippocampus measured within 10 mins by autoradiography; type: functional
Rattus norvegicus [17] = assay: Ex vivo receptor occupancy at GluA/TARPgamma8 in Sprague-Dawley rat assessed as reduction in [3H]JNJ-56022486 receptor labeling in hippocampus at 3 mg/kg, po at Tmax by autoradiography relative to control; type: functional; method in brief: as §4
Rattus norvegicus [18] = assay: Ex vivo receptor occupancy at GluA/TARPgamma8 in po dosed Sprague-Dawley rat assessed as plasma concentration causing 50% reduction in [3H]JNJ-56022486 receptor labeling in hippocampus at ED50 at Tmax by autoradiography; type: functional, organism-based; method in brief: as §6
Rattus norvegicus [19] = assay: Ex vivo receptor occupancy at GluA/TARPgamma8 in po dosed Sprague-Dawley rat assessed as brain concentration causing 50% reduction in [3H]JNJ-56022486 receptor labeling in hippocampus at ED50 at Tmax by autoradiography; type: functional, organism-based; method in brief: as §6
Rattus norvegicus [20] = assay: Ex vivo receptor occupancy at GluA/TARPgamma8 in po dosed Sprague-Dawley rat assessed as plasma concentration causing reduction in [3H]JNJ-56022486 receptor labeling in hippocampus at 3 mg/kg, po at Tmax by autoradiography; type: functional, organism-based; method in brief: as §4
Rattus norvegicus [21] = assay: Ex vivo receptor occupancy at GluA/TARPgamma8 in po dosed Sprague-Dawley rat assessed as plasma concentration causing reduction in [3H]JNJ-56022486 receptor labeling in hippocampus at 10 mg/kg, po at Tmax by autoradiography; type: functional, organism-based; method in brief: as §4

GRIA1/CACNG2, sequence (P42261 whole entry, canonical isoform): as the sequence (P42261 whole entry, the tested form may be a part, canonical isoform) above
GRIA1/CACNG2, sequence (Q9Y698 whole entry, canonical isoform): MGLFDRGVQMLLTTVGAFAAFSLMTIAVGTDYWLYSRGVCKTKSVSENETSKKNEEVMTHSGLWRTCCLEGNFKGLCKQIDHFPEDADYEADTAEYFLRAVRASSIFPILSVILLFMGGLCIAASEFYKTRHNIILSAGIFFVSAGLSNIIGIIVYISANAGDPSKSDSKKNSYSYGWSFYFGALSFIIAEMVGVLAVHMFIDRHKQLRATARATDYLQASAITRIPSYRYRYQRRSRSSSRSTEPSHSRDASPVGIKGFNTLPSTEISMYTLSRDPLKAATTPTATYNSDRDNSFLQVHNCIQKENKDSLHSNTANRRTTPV

Cc1cc(-c2c(Cl)cncc2OC(F)F)cc2c1NC(=O)C2 showed an IC50 (GRIA1/CACNG2) greater than 10000 nM, a clearance [1] of 19 mL/min/kg and a hepatic extraction ratio at 1 h, 1 µM [2] of less than 0.3. For the same compound, the hepatic extraction ratio at 1 h, 1 µM [3] was 0.4, the Papp B→A at 1 h, 5 µM [4] was 66 ×10⁻⁶ cm/s and the Papp A→B at 1 h, 5 µM [5] was 34 ×10⁻⁶ cm/s. For the same compound, the solubility thermodynamic at 72 h [6] was 140 µM (≈ 45.5 µg/mL), the half-life [7] was 1.2 h and the Ratio IC50 (Homo sapiens) was greater than 1000. For the same compound, the Vd [8] was 1.9 L/kg, the Occ (Rattus norvegicus [9]) was 72% and the solubility thermodynamic at 72 h [10] was 64 µM (≈ 20.8 µg/mL).

Cc1cccc(C)c1-c1ccc2c(c1)CC(=O)N2 showed an IC50 (GRIA1/CACNG2) greater than 10000 nM.

With Cc1cccc(Cl)c1-c1ccc2[nH]c(=O)[nH]c2c1 the IC50 (GRIA1/CACNG8) was 50.1 nM, the IC50 (GRIA1/CACNG2) was greater than 10000 nM and the hepatic extraction ratio at 1 h, 1 µM [2] was less than 0.3. It also gave a hepatic extraction ratio at 1 h, 1 µM [3] of 0.6, a Papp B→A at 1 h, 5 µM [4] of 32 ×10⁻⁶ cm/s and a Papp A→B at 1 h, 5 µM [5] of 25 ×10⁻⁶ cm/s. It also gave a solubility thermodynamic at 72 h [6] of less than 4 µM, a fraction unbound at 6 h, 1 µM [11] of 0.9 and a solubility thermodynamic at 72 h [10] of 146 µM (≈ 37.8 µg/mL).

Compound Cc1cc(-c2c(Cl)cccc2OC(F)(F)F)cc2c1NC(=O)C2 has an IC50 (GRIA1/CACNG2) of 10000 nM, a clearance [1] of 28 mL/min/kg and a hepatic extraction ratio at 1 h, 1 µM [2] of 0.5. It also gave a hepatic extraction ratio at 1 h, 1 µM [3] of 0.4, a solubility thermodynamic at 72 h [6] of less than 4 µM and a fraction unbound at 6 h, 1 µM [11] of 0.3. For the same compound, the fraction unbound at 6 h, 1 µM [12] was 0.6, the half-life [7] was 1.9 h and the EC50 (Rattus norvegicus [13]) was 9 ng/mL (≈ 0.0263 µM). It also gave an EC50 (Rattus norvegicus [14]) of 71 ng/g, a fraction unbound at 5 h, 5 µM [15] of 0.4 and a Ratio IC50 (Homo sapiens) greater than 1000. It also gave a Vd [8] of 3.5 L/kg, an ED50 (Rattus norvegicus [16]) of 0.6 mg/kg and an Occ (Rattus norvegicus [17]) of 82%. For the same compound, the EC50 (Rattus norvegicus [18]) was 9 ng/mL (≈ 0.0263 µM), the EC50 (Rattus norvegicus [19]) was 71 ng/g and the solubility thermodynamic at 72 h [10] was 55 µM (≈ 18.8 µg/mL).

In the case of COc1cccc(Cl)c1-c1ccc2[nH]c(=O)[nH]c2c1, the IC50 (GRIA1/CACNG8) is reported as 126 nM, the IC50 (GRIA1/CACNG2) is reported as greater than 10000 nM and the hepatic extraction ratio at 1 h, 1 µM [2] is reported as 0.3. The hepatic extraction ratio at 1 h, 1 µM [3] was 0.6, the Papp B→A at 1 h, 5 µM [4] was 50 ×10⁻⁶ cm/s and the Papp A→B at 1 h, 5 µM [5] was 26 ×10⁻⁶ cm/s. It also gave a solubility thermodynamic at 72 h [6] of 19 µM (≈ 5.22 µg/mL) and a solubility thermodynamic at 72 h [10] of 142 µM (≈ 39 µg/mL).

Work on O=c1[nH]c2ccc(-c3c(Cl)cncc3Cl)cc2[nH]1 yielded an IC50 (GRIA1/CACNG8) of 251 nM, an IC50 (GRIA1/CACNG2) greater than 10000 nM and a hepatic extraction ratio at 1 h, 1 µM [2] of less than 0.3. It also gave a hepatic extraction ratio at 1 h, 1 µM [3] of less than 0.2, a Papp B→A at 1 h, 5 µM [4] of 83 ×10⁻⁶ cm/s and a Papp A→B at 1 h, 5 µM [5] of 16 ×10⁻⁶ cm/s. For the same compound, the solubility thermodynamic at 72 h [6] was 42 µM (≈ 11.8 µg/mL) and the solubility thermodynamic at 72 h [10] was 52 µM (≈ 14.6 µg/mL).

For Cc1cc(-c2c(Cl)cncc2OC(F)(F)F)cc2c1NC(=O)C2, the IC50 (GRIA1/CACNG8) was 2.51 nM, the IC50 (GRIA1/CACNG2) was greater than 10000 nM and the clearance [1] was 37 mL/min/kg. For the same compound, the hepatic extraction ratio at 1 h, 1 µM [2] was less than 0.3, the hepatic extraction ratio at 1 h, 1 µM [3] was 0.5 and the Papp B→A at 1 h, 5 µM [4] was 51 ×10⁻⁶ cm/s. It also gave a Papp A→B at 1 h, 5 µM [5] of 44 ×10⁻⁶ cm/s, a solubility thermodynamic at 72 h [6] of 11 µM (≈ 3.77 µg/mL) and a half-life [7] of 1.4 h. The Ratio IC50 (Homo sapiens) was greater than 1000, the Vd [8] was 2.7 L/kg and the ED50 (Rattus norvegicus [16]) was 5.4 mg/kg. It also gave an Occ (Rattus norvegicus [9]) of 86%, a Cp (Rattus norvegicus [20]) of 87 ng/mL and a Cp (Rattus norvegicus [21]) of 2050 ng/mL. For the same compound, the solubility thermodynamic at 72 h [10] was 45 µM (≈ 15.4 µg/mL).

For O=c1[nH]c2ccc(-c3c(Cl)cccc3Cl)cc2[nH]1, the IC50 (GRIA1/CACNG8) was 50.1 nM, the IC50 (GRIA1/CACNG2) was greater than 10000 nM and the hepatic extraction ratio at 1 h, 1 µM [2] was less than 0.3. The hepatic extraction ratio at 1 h, 1 µM [3] was 0.3, the Papp B→A at 1 h, 5 µM [4] was 49 ×10⁻⁶ cm/s and the Papp A→B at 1 h, 5 µM [5] was 26 ×10⁻⁶ cm/s. For the same compound, the solubility thermodynamic at 72 h [6] was less than 4 µM, the fraction unbound at 6 h, 1 µM [11] was 0.5 and the fraction unbound at 6 h, 1 µM [12] was 0.6. The solubility thermodynamic at 72 h [10] was 69 µM (≈ 19.3 µg/mL).
